Source: ChEMBL document CHEMBL4219118, “Cathepsin B inhibitors: Further exploration of the nitroxoline core” (Bioorg Med Chem Lett, 2018)

How the values were obtained:
[1] = molecular target: T1, Cathepsin B (Homo sapiens, UniProt P07858); test: Inhibition of recombinant human cathepsin B exopeptidase activity assessed as inhibitory constant for enzyme-inhibitor complex using Abz-Gly-Ile-Val-Arg-Ala-Lys(Dnp)-OH as substrate in presence of pH 5 acetate buffer by fluorescence assay
[2] = molecular target: T1, Cathepsin B; test: Inhibition of recombinant human cathepsin B endopeptidase activity assessed as inhibitory constant for enzyme-substrate-inhibitor complex using Z-Arg-Arg-AMC as substrate in presence of pH 6 phosphate buffer by fluorescence assay
[3] = molecular target: T1, Cathepsin B; test: Inhibition of recombinant human cathepsin B endopeptidase activity assessed as inhibitory constant for enzyme-inhibitor complex using Z-Arg-Arg-AMC as substrate in presence of pH 4.5 acetate buffer by fluorescence assay
Outline: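 Recombinant cathepsin B endopeptidase activity assayed with the small substrate Z-Arg-Arg-AMC at pH 4.5. Acidic conditions chosen to shift the enzyme toward the closed (exopeptidase) conformation. Ki reported.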

[4] = molecular target: T1, Cathepsin B; test: Inhibition of recombinant human cathepsin B exopeptidase activity assessed as inhibitory constant for enzyme-substrate-inhibitor complex using Abz-Gly-Ile-Val-Arg-Ala-Lys(Dnp)-OH as substrate in presence of pH 5 acetate buffer by fluorescence assay
[5] = molecular target: T1, Cathepsin B; test: Non-competitive inhibition of recombinant human cathepsin B exopeptidase activity assessed as inhibitory constant for enzyme-substrate-inhibitor complex using Abz-Gly-Ile-Val-Arg-Ala-Lys(Dnp)-OH as substrate in presence of pH 5 acetate buffer by fluorescence assay
[6] = molecular target: T1, Cathepsin B; test: Non-competitive inhibition of recombinant human cathepsin B endopeptidase activity assessed as inhibitory constant for enzyme-substrate-inhibitor complex using Z-Arg-Arg-AMC as substrate in presence of pH 6 phosphate buffer by fluorescence assay
[7] = molecular target: T1, Cathepsin B; test: Non-competitive inhibition of recombinant human cathepsin B exopeptidase activity assessed as inhibitory constant for enzyme-inhibitor complex using Abz-Gly-Ile-Val-Arg-Ala-Lys(Dnp)-OH as substrate in presence of pH 5 acetate buffer by fluorescence assay
[8] = molecular target: T1, Cathepsin B; test: Non-competitive inhibition of recombinant human cathepsin B endopeptidase activity assessed as inhibitory constant for enzyme-inhibitor complex using Z-Arg-Arg-AMC as substrate in presence of pH 6 phosphate buffer by fluorescence assay

| Compound | Ki [1] | Ki [2] | Ki [3] | Ki [4] | Ki [5] | Ki [6] | Ki [7] | Ki [8] |
| --- | --- | --- | --- | --- | --- | --- | --- | --- |
| CN(CC#N)Cc1cc([N+](=O)[O-])ccc1O | Not Active | Not Active | Not Active | Not Active |  |  |  |  |
| O=[N+]([O-])c1ccc(O)c(CN2CCCCC2)c1 | Not Active | Not Active | Not Active | Not Active |  |  |  |  |
| O=[N+]([O-])c1ccc(-c2cc3ccccc3s2)c2ncccc12 | Not Active | Not Active | Not Active | Not Active |  |  |  |  |
| Cc1ccc(-c2ccc([N+](=O)[O-])c3cccnc23)cc1 | Not Active | Not Active | Not Active | Not Active |  |  |  |  |
| N#Cc1ccc(-c2ccc([N+](=O)[O-])c3cccnc23)cc1 | Not Active | Not Active | Not Active | Not Active |  |  |  |  |
| O=[N+]([O-])c1ccc(-c2cc3ccccc3o2)c2ncccc12 | Not Active | Not Active | Not Active | Not Active |  |  |  |  |
| CN(CC#N)C(=O)c1cc([N+](=O)[O-])c2cccnc2c1O |  |  |  |  | 121 µM | 185 µM | 121 µM | 185 µM |
| CN(CC#N)C(=O)c1cc([N+](=O)[O-])ccc1O | Not Active | Not Active | Not Active | Not Active |  |  |  |  |
| N#CCN(Cc1ccccc1)C(=O)c1cc([N+](=O)[O-])ccc1O |  |  |  |  | 96 µM | 342 µM | 96 µM | 342 µM |
| N#Cc1ccc(-c2ccc(-c3ccc([N+](=O)[O-])c4cccnc34)o2)cc1 | Not Active | Not Active | Not Active | Not Active |  |  |  |  |
| O=[N+]([O-])c1ccc(-c2c(-c3ccc([N+](=O)[O-])c4cccnc34)oc3ccccc23)cc1 | Not Active | Not Active | Not Active | Not Active |  |  |  |  |
| O=[N+]([O-])c1ccc(Br)c2ncccc12 | Not Active | Not Active | Not Active | Not Active |  |  |  |  |
| O=[N+]([O-])c1ccc(-c2ccccc2)c2ncccc12 | Not Active | Not Active | Not Active | Not Active |  |  |  |  |
| O=[N+]([O-])c1ccc(-c2ccco2)c2ncccc12 | Not Active | Not Active | Not Active | Not Active |  |  |  |  |
| O=C(c1cc([N+](=O)[O-])ccc1O)N1CCOCC1 |  |  |  |  | 176 µM | 237 µM | 176 µM | 237 µM |
| O=C(NCC1CCN(C2Cc3ccccc3C2)CC1)c1cc([N+](=O)[O-])c2cccnc2c1O | Not Active | Not Active | Not Active | Not Active |  |  |  |  |
| O=C(NCC1CCN(Cc2nc3ccccc3s2)CC1)c1cc([N+](=O)[O-])c2cccnc2c1O | Not Active | Not Active | Not Active | Not Active |  |  |  |  |
| O=C(O)c1ccc2c([N+](=O)[O-])cc([N+](=O)[O-])c(O)c2n1 | Not Active | Not Active | Not Active | Not Active |  |  |  |  |
| CC(=O)c1ccc(-c2ccc(-c3ccc([N+](=O)[O-])c4cccnc34)n2C)cc1 | Not Active | Not Active | Not Active | Not Active |  |  |  |  |
| Cc1ccc(-c2ccc([N+](=O)[O-])c3cccnc23)s1 | Not Active | Not Active | Not Active | Not Active |  |  |  |  |
| N#CCNC(=O)c1cc([N+](=O)[O-])ccc1O |  |  |  |  | 168 µM | 271 µM | 168 µM | 271 µM |
| Cc1cccc(-c2ccc([N+](=O)[O-])c3cccnc23)c1 | Not Active | Not Active | Not Active | Not Active |  |  |  |  |
| NC(=O)c1ccc([N+](=O)[O-])c2cccnc12 | Not Active | Not Active | Not Active | Not Active |  |  |  |  |
| O=[N+]([O-])c1ccc(-c2occc2-c2ccc([N+](=O)[O-])c3cccnc23)cc1 | Not Active | Not Active | Not Active | Not Active |  |  |  |  |

| Compound | Ki [1] | Ki [2] | Ki [3] | Ki [4] | Ki [5] | Ki [6] | Ki [7] | Ki [8] |
| --- | --- | --- | --- | --- | --- | --- | --- | --- |
| CC1CCN(Cc2cc([N+](=O)[O-])ccc2O)CC1 | Not Active | Not Active | Not Active | Not Active |  |  |  |  |
| N#CCN(Cc1ccccc1)Cc1cc([N+](=O)[O-])ccc1O | Not Active | Not Active | Not Active | Not Active |  |  |  |  |
| O=C(c1cc([N+](=O)[O-])c2cccnc2c1O)N1CCOCC1 |  |  |  |  | 122 µM | 136 µM | 122 µM | 136 µM |
| O=[N+]([O-])c1ccc(-c2ccc[nH]2)c2ncccc12 | Not Active | Not Active | Not Active | Not Active |  |  |  |  |
| N#CC1(NCc2cc([N+](=O)[O-])ccc2O)CC1 | Not Active | Not Active | Not Active | Not Active |  |  |  |  |
| O=[N+]([O-])c1ccc(O)c(CN2CCOCC2)c1 |  |  |  |  | 97 µM | 212 µM | 97 µM | 212 µM |
| Cc1ccc2c([N+](=O)[O-])cc([N+](=O)[O-])c(O)c2n1 | Not Active | Not Active | Not Active | Not Active |  |  |  |  |
| CN(CC#N)Cc1ccc2c([N+](=O)[O-])ccc(O)c2n1 | Not Active | Not Active | Not Active | Not Active |  |  |  |  |
| O=[N+]([O-])c1cccc(-c2ccc([N+](=O)[O-])c3cccnc23)c1 | Not Active | Not Active | Not Active | Not Active |  |  |  |  |
| CC(=O)c1ccc(-c2ccc(-c3ccc([N+](=O)[O-])c4cccnc34)s2)cc1 | Not Active | Not Active | Not Active | Not Active |  |  |  |  |
| Cc1ccc([N+](=O)[O-])c2cccnc12 | Not Active | Not Active | Not Active | Not Active |  |  |  |  |
| O=C(c1cc([N+](=O)[O-])ccc1O)N1CCCCC1 | Not Active | Not Active | Not Active | Not Active |  |  |  |  |
| CC1CCN(C(=O)c2cc([N+](=O)[O-])ccc2O)CC1 | Not Active | Not Active | Not Active | Not Active |  |  |  |  |
| CC(=O)c1ccc(-c2c(-c3ccc([N+](=O)[O-])c4cccnc34)oc3ccccc23)cc1 | Not Active | Not Active | Not Active | Not Active |  |  |  |  |
| Nc1ccc2c([N+](=O)[O-])ccc(O)c2n1 |  |  |  |  | 329 µM | 202 µM | 329 µM | 202 µM |
| COCCN(CC1CCN(Cc2nc3ccccc3o2)CC1)C(=O)c1cc([N+](=O)[O-])c2cccnc2c1O | Not Active | Not Active | Not Active | Not Active |  |  |  |  |
| O=[N+]([O-])c1ccc(-c2ccoc2)c2ncccc12 | Not Active | Not Active | Not Active | Not Active |  |  |  |  |
| O=C(O)c1ccc([N+](=O)[O-])c2cccnc12 | Not Active | Not Active | Not Active | Not Active |  |  |  |  |
| O=C(O)c1ccc2c([N+](=O)[O-])ccc(O)c2n1 |  |  |  |  | 240 µM | 139 µM | 240 µM | 139 µM |
| N#CCNCc1cc([N+](=O)[O-])ccc1O | Not Active | Not Active | Not Active | Not Active |  |  |  |  |
| O=[N+]([O-])c1ccc(-c2ccsc2)c2ncccc12 | Not Active | Not Active | Not Active | Not Active |  |  |  |  |
| Cn1cccc1-c1ccc([N+](=O)[O-])c2cccnc12 |  |  |  |  | 224 µM | 333 µM | 224 µM | 333 µM |
| N#Cc1ccc([N+](=O)[O-])c2cccnc12 | Not Active | Not Active | Not Active | Not Active |  |  |  |  |
